Laboratory results taken from ChEMBL document CHEMBL2407079, “Potent DGAT1 Inhibitors in the Benzimidazole Class with a Pyridyl-oxy-cyclohexanecarboxylic Acid Moiety” (ACS Med Chem Lett, 2013).

Assays:
[1] = target: T1, Diacylglycerol O-acyltransferase 1 (Homo sapiens, UniProt O75907); test: Inhibition of human DGAT1
T1 sequence (O75907 whole entry): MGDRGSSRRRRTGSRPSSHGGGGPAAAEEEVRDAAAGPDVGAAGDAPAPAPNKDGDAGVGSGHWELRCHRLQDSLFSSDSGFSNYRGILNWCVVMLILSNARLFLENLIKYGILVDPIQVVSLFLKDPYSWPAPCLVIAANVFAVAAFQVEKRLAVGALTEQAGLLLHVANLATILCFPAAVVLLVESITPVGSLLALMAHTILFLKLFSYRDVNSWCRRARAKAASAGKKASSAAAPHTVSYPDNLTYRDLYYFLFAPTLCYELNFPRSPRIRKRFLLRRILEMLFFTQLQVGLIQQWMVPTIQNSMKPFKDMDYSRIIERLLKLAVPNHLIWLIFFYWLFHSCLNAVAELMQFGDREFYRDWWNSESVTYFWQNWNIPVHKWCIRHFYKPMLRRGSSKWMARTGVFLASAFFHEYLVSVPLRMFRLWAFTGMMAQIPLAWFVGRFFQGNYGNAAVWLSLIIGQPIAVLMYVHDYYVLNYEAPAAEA

[2] = target: T2, Diacylglycerol O-acyltransferase 1 (Mus musculus, UniProt Q9Z2A7); test: Inhibition of mouse DGAT1
T2 sequence (Q9Z2A7 whole entry): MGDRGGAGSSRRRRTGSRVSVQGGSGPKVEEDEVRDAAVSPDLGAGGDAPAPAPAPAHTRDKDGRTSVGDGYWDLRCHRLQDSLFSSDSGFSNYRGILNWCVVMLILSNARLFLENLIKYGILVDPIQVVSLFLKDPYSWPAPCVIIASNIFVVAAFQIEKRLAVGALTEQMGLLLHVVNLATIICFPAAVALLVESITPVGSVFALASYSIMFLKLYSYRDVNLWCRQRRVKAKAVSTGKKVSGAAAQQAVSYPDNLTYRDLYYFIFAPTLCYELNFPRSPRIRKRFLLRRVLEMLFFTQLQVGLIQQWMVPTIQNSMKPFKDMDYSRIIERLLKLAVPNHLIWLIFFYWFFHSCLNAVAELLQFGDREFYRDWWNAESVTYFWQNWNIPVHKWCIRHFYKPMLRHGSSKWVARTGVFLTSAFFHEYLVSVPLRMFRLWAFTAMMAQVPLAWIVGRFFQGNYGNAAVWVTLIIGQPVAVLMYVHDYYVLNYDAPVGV

[3] = Lipophilicity, log D of the compound by HPLC analysis; assay type: physicochemical
[4] = Bioavailability in Sprague-Dawley rat at 1 mg/kg, iv; assay type: ADME, organism-based; conditions: in vivo
Summary of the method: (§1)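 Sprague–Dawley rats; intravenous dose of 1 mg/kg given as a solution in EtOH/PEG400/water (10:50:40).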

[5] = Clearance in Sprague-Dawley rat at 1 mg/kg, iv; assay type: ADME, organism-based; parameters: dose 1 mg/kg, route intravenous; conditions: in vivo; summary of the method: as §1
[6] = Volume of distribution at steady state in Sprague-Dawley rat at 1 mg/kg, iv; assay type: ADME, organism-based; parameters: dose 1 mg/kg, route intravenous; conditions: in vivo, read-out: Vdss; summary of the method: as §1
Rattus norvegicus = test: AUC in Sprague-Dawley rat assessed as cis-4-(5-(5-fluoro-1H-benzo[d]imidazol-2-yl)-2,3'-bipyridin-6'-yloxy)cyclohexanecarboxylic acid at 2 mg/kg, po; assay type: ADME, organism-based, Plasma; parameters: dose 2 mg/kg, route oral; conditions: in vivo
Summary of the method: (§2)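 Sprague–Dawley rats; 1 mg/kg iv and 2 mg/kg p.o., both as solutions in EtOH/PEG400/water (10:50:40). Plasma AUC measured for the parent and, where applicable, for the epimerized metabolite formed in vivo.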

[7] = Half life in Sprague-Dawley rat at 1 mg/kg, iv; assay type: ADME, organism-based; parameters: dose 1 mg/kg, route intravenous; conditions: in vivo; summary of the method: as §1
[8] = AUC in Sprague-Dawley rat at 2 mg/kg, po; assay type: ADME, organism-based; parameters: dose 2 mg/kg, route oral; conditions: plasma; summary of the method: as §2
Mus musculus = test: Reduction in triglyceride excursion in mouse at 10 mg/kg, po measured at 18 hrs by lipid tolerance test; assay type: functional; parameters: scale not given: the % may be the effect or the level left
Summary of the method: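 Mouse lipid tolerance test. Oral dose of 10 mg/kg as a suspension in 0.5% methylcellulose; triglyceride reduction read at 18 h.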

SMILES | IC50 [1] | IC50 [2] | logD [3] | bioavailability [4] | clearance [5] | Vd [6] | AUC (Rattus norvegicus) | half-life [7] | AUC [8] | Activity (Mus musculus)
O=C(O)C[C@H]1CC[C@H](c2ccc(-c3ccc(-c4nc5cc(Cl)ccc5[nH]4)cn3)cc2)CC1 | 1.1 nM | 1 nM | 1.8 | – | – | – | – | – | – | –
O=C(O)[C@H]1CC[C@@H](Oc2ccc(-c3ccc(-c4nc5ccc(OC(F)(F)F)cc5[nH]4)cn3)cn2)CC1 | 3.9 nM | 4.6 nM | – | – | – | – | – | – | – | –
O=C(O)[C@H]1CC[C@H](Oc2ccc(-c3ccc(-c4nc5ccc(F)cc5[nH]4)cn3)cn2)CC1 | 2.5 nM | 8.1 nM | – | 24% | 4.2 mL/min/kg | 0.46 L/kg | 0.48 µM·h | 51.6 min | 4.47 µM·h | –
O=C(O)[C@H]1CC[C@@H](Oc2ccc(-c3ccc(-c4nc5cc(C(F)(F)F)ccc5[nH]4)cn3)cn2)CC1 | 1.7 nM | 2.2 nM | 1.62 | – | – | – | – | – | – | 84%
CS(=O)(=O)c1ccc2nc(-c3ccc(-c4ccc(O[C@H]5CC[C@@H](C(=O)O)CC5)nc4)nc3)[nH]c2c1 | 101 nM | 358 nM | – | – | – | – | – | – | – | –
